Assays:
[1] = system: Brassica rapa subsp. oleifera; assay: Inhibition of Brassica rapa subsp. oleifera at 100 mg/L; format: functional
Summary of the method: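 Rape (Brassica campestris L.) root growth assay, per the group's earlier published method; compound tested at 100 mg L-1; read-out is root length inhibition (%); monosulfuron used as reference herbicide.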

[2] = molecular target: T1, Acetolactate synthase, chloroplastic (Arabidopsis thaliana) (UniProt P17597); assay: Inhibition of Arabidopsis thaliana AHAS at 100 mg/L colorimetric assay
T1 sequence (whole entry): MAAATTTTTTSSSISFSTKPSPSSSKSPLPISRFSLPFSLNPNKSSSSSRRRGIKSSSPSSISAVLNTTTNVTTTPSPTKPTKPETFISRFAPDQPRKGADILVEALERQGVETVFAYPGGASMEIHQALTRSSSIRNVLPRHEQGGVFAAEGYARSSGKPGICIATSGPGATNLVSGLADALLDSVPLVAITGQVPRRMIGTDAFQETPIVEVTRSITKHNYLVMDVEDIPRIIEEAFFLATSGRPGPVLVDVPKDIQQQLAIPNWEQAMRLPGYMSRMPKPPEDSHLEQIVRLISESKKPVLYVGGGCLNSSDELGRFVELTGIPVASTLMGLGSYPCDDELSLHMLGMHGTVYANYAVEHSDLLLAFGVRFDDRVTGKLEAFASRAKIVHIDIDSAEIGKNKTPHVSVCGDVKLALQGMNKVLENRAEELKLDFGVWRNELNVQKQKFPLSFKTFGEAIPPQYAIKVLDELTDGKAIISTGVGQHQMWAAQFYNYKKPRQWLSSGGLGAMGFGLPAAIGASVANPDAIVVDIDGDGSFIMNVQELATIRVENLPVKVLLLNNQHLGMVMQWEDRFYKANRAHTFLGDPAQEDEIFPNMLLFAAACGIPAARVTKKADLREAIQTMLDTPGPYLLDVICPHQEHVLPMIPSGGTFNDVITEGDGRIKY
Summary of the method: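 Expressed and purified A. thaliana AHAS tested at a single concentration of 100 mg L-1. Enzyme activity was read by a colorimetric method described earlier, and the result is given as percent inhibition of AtAHAS activity.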

[3] = system: Brassica rapa subsp. oleifera; assay: Inhibition of Brassica rapa subsp. oleifera root growth at 10 mg/L; format: functional

Structure (SMILES) | inhibition at 100 µg/mL [1] [%] | inhibition [2] [%] | inhibition at 10 µg/mL [3] [%]
O=C1Nc2ccccc2C1=O [ISATIN] | 52 | 70 | 24
Cc1cc(Cl)cc2c1NC(=O)C2=O | 65 | 65 | 10
O=C(N/N=C1\C(=O)N(Cc2ccc(F)cc2)c2ccccc21)c1ccccc1 | 15 | 80 | 0
Cc1ccnc(NC(=O)NS(=O)(=O)c2ccccc2C(=O)O)n1 [MONOSULFURON] | 78 | 90 | 64
O=C1Nc2ccccc2/C1=N/Nc1ncccc1Cl | 19 | 70 | 0
Cc1ccc2c(c1)C(=O)C(=O)N2 | 80 | 50 | 13
CN1C(=O)C(=O)c2cc(I)ccc21 | 27 | 60 | 13
Cc1ccc2c(c1)C(=O)C(=O)N2C | 26 | 75 | 14
O=C1Nc2c(Br)cccc2/C1=N/NC(=O)c1ccccc1F | 39 | 95 | 14
O=C1Nc2ccc(S(=O)(=O)O)cc2C1=O | 18 | 10 | 4
O=C1Nc2ccc(Cl)cc2C1=O | 95 | 55 | 28
CN1C(=O)C(=O)c2cc(F)ccc21 | 59 | 60 | 19
O=C1Nc2ccc([N+](=O)[O-])cc2C1=O [5-NITROISATIN] | 82 | 60 | 7
O=C1Nc2c(I)cccc2/C1=N/NC(=O)c1ccccc1O | 25 | 95 | 0
O=C1Nc2c(Cl)cccc2C1=O | 83 | 70 | 51
Cc1ccccc1CN1C(=O)/C(=N\NC(=O)c2ccccc2)c2ccccc21 | 0 | 50 | 0
O=C1Nc2ccc(I)cc2C1=O [5-IODOISATIN] | 92 | 70 | 31

Structure (SMILES) | inhibition at 100 µg/mL [1] [%] | inhibition [2] [%] | inhibition at 10 µg/mL [3] [%]
O=C1Nc2ccc(C(F)(F)F)cc2C1=O | 93 | 60 | 27
CN1C(=O)C(=O)c2cccc(Cl)c21 | 59 | 80 | 31
O=C(N/N=C1\C(=O)N(Cc2ccc(Cl)cc2Cl)c2ccccc21)c1ccccc1 | 6 | 50 | 0
CC(C)(C)c1ccc(CN2C(=O)/C(=N\NC(=O)c3ccccc3)c3ccccc32)cc1 | 15 | 60 | 0
O=C1Nc2ccc(F)cc2C1=O [5-FLUOROISATIN] | 88 | 65 | 52
CN1C(=O)C(=O)c2cc(Cl)ccc21 | 53 | 60 | 20
O=C(N/N=C1\C(=O)N(Cc2cccc(F)c2)c2ccccc21)c1ccccc1 | 40 | 95 | 0
CN1C(=O)C(=O)c2ccccc21 | 24 | 50 | 7
O=C1Nc2ccccc2/C1=N/O | 55 | 45 | 0
O=C1Nc2c(I)cccc2/C1=N/NC(=O)c1cccc(F)c1 | 81 | 75 | 51
O=C1Nc2c(Br)cccc2/C1=N/NC(=O)c1cccc(F)c1 | 16 | 60 | 0
Cc1cc(C)n(CC(=O)N/N=C2\C(=O)Nc3ccccc32)n1 | 27 | 35 | 0
N#Cc1ccc(CN2C(=O)/C(=N\NC(=O)c3ccccc3)c3ccccc32)cc1 | 48 | 20 | 2
Cc1nc(C)c(C(=O)N/N=C2\C(=O)Nc3ccccc32)s1 | 21 | 30 | 0
COc1ccc2c(c1)C(=O)C(=O)N2 [5-METHOXYISATIN] | 30 | 60 | 20
CN1C(=O)C(=O)c2cc([N+](=O)[O-])ccc21 | 33 | 25 | 2

— ChEMBL document CHEMBL3045582, “Chemical synthesis, in vitro acetohydroxyacid synthase (AHAS) inhibition, herbicidal activity, and computational studies of isatin derivatives” (2011)
